From ChEMBL document CHEMBL1137629, “Antiproliferative effect of dihydroxyacetone on Trypanosoma brucei bloodstream forms: cell cycle progression, subcellular alterations, and cell death” (Antimicrob Agents Chemother, 2007) come the findings set out here.

In assay [1] the test system is Trypanosoma brucei. The assay is described as follows: Effect on morphological changes in Trypanosoma brucei bloodstream form assessed as appearance of multiple folds in mitochondrion membrane at 3 mM after 24 hrs by transmission electron microscopy. It is filed as functional, organism-based. A digest of the protocol: (§1)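 Parasites exposed 24 h to 3 mM DHA. 10⁸ cells fixed 1 h at 4°C in 2% glutaraldehyde in 0.2 M sodium cacodylate with 0.12 M sucrose, held overnight in buffer, postfixed in 1.5% osmium tetroxide and stained with 0.5% uranyl acetate. Dehydrated in ethanol, cleared in propylene oxide, embedded in Agar 100. Sections stained with 5% uranyl acetate and 0.4% lead citrate for TEM. Rapamycin (5 μM) served as the autophagy positive control.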

The subject of assay [2] is Trypanosoma brucei. The assay can be described thus: Trypanocidal activity against Trypanosoma brucei bloodstream form assessed as decrease in cell viability at 1 mM up to 40 mins by spectrophotometry. It is filed as functional, organism-based. A digest of the protocol:
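Viability as a carbon source. Bloodstream forms incubated in basic medium lacking glucose and serum: unsupplemented, with 1 mM glucose, or with 1 mM DHA. Cell density and motility followed over time. Triplicate, SD.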

Assay [3] deals with Trypanosoma brucei. The assay is described as follows: Trypanocidal activity against Trypanosoma brucei bloodstream form at < 1 mM. It is filed as functional, organism-based.
Assay [4] has as its system Trypanosoma brucei. The assay can be described thus: Effect on morphological changes in Trypanosoma brucei bloodstream form assessed as increase in cell size after 24 hrs using DAPI staining by phase-contrast microscopy. It counts as functional, organism-based.
Assay [5] has as its system Trypanosoma brucei. The assay is described as follows: Effect on morphological changes in Trypanosoma brucei bloodstream form assessed as presence of atypical combination of number of nucleus after 24 hrs using DAPI staining by phase-contrast microscopy. It is filed as functional, organism-based. A digest of the protocol:
(§2)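 Bloodstream forms (MITat 1.2, EATRO 427) grown 24 h with or without DHA. Aliquots washed twice in PBS, resuspended, placed on slides and fixed with methanol. Stained 5 min with DAPI (0.1 μg/ml final), then washed. Phase-contrast and fluorescence images scored for nucleus/kinetoplast numbers (1N1K, 1N2K, 2N2K, 2N1K, abnormal). n = 4, Student's t test, SD.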

Assay [6] deals with Trypanosoma brucei. The assay is described as follows: Effect on morphological changes in Trypanosoma brucei bloodstream form assessed as increase in autophagic vaculoe structures at 3 mM after 24 hrs by transmission electron microscopy. It is filed as functional, organism-based. A digest of the protocol:
as §1

Assay [7] concerns Trypanosoma brucei. The assay is described as follows: Effect on morphological changes in Trypanosoma brucei bloodstream form assessed as dilation of mitochondrion membrane at 3 mM after 24 hrs by transmission electron microscopy. It counts as functional, organism-based. In outline:
as §1

Assay [8] concerns Trypanosoma brucei. The assay is described as follows: Effect on morphological changes in Trypanosoma brucei bloodstream form assessed as disorder of mitochondrion structure at 3 mM after 24 hrs by transmission electron microscopy. It counts as functional, organism-based. In outline: as §1
For assay [9], the system named is Trypanosoma brucei. The assay is described as follows: Effect on cell cycle of Trypanosoma brucei bloodstream form assessed as increase in cells with two nuclei and two kinetoplasts at 1 to 3 mM using DAPI staining by phase-contrast microscopy. It counts as functional, organism-based. A digest of the protocol: as §2
For assay [10], the system named is Trypanosoma brucei. The assay is described as follows: Effect on cell cycle of Trypanosoma brucei bloodstream form assessed as induction of necrosis at 1 mM after 24 hrs using propidium iodide staining by FACS analysis. It counts as functional. In outline:
(§3)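 Bloodstream forms exposed 24 h at 37°C, 5% CO₂. Cells at 2 × 10⁶/ml incubated 10 min with propidium iodide (5 μg/ml), and uptake read by flow cytometry as a measure of membrane integrity. Digitonin (6 μM) served as the necrosis positive control.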
Background: A flow cytometer gives signals particle by particle.

Assay [11] concerns Trypanosoma brucei. The assay is described as follows: Effect on cell cycle of Trypanosoma brucei bloodstream form assessed as induction of necrosis at 2 mM after 24 hrs using propidium iodide staining by FACS analysis. It is filed as functional. In outline: as §3
Assay [12] relates to Trypanosoma brucei. The assay is described as follows: Effect on cell cycle of Trypanosoma brucei bloodstream form assessed as induction of necrosis at 3 mM after 24 hrs using propidium iodide staining by FACS analysis. It counts as functional. A digest of the protocol: as §3
The subject of assay [13] is Trypanosoma brucei. The assay is described as follows: Effect on cell cycle of Trypanosoma brucei bloodstream form assessed as DNA content at 2 mM after 24 hrs using propidium iodide staining by FACS analysis. It is filed as functional. A digest of the protocol: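 T. brucei bloodstream forms (MITat 1.2, strain EATRO 427), axenic culture at 37°C, 5% CO₂. Treated 24 h. At least 5 × 10⁵ cells washed in PBS, lysed hypotonically 30 min at room temperature in 10 mM phosphate buffer pH 7.4 with 6 μM digitonin. Nuclei stained with propidium iodide (10 μg/ml final) and analysed by flow cytometry for G₁/S/G₂ distribution and degraded DNA.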

Assay [14] relates to Trypanosoma brucei. The assay can be described thus: Trypanocidal activity against Trypanosoma brucei bloodstream form assessed as induction of autophagy at 3 mM after 24 hrs by transmission electron microscopy. It is filed as functional, organism-based. A digest of the protocol: as §1
Assay [15] concerns Trypanosoma brucei. The assay can be described thus: Induction of apoptosis-like programmed cell death in Trypanosoma brucei bloodstream form assessed as loss of mitochondrial-membrane potential at 1 mM after 24 hrs by TMRE staining. It counts as functional. A digest of the protocol:
(§4)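 T. brucei MITat 1.2 (EATRO 427) bloodstream forms were grown axenically at 37°C, 5% CO₂ and exposed to DHA for 24 h. Cells at 10⁶/ml were stained with 25 nM TMRE in culture medium for 30 min at 37°C and read at once by flow cytometry. Depolarization control: valinomycin 100 nM. Lower fluorescence signifies lost membrane potential.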

Assay [16] deals with Trypanosoma brucei. The assay is described as follows: Induction of apoptosis-like programmed cell death in Trypanosoma brucei bloodstream form assessed as loss of mitochondrial-membrane potential at 2 mM after 24 hrs by TMRE staining. It counts as functional. A digest of the protocol:
as §4

Assay [17] deals with Trypanosoma brucei. The assay is described as follows: Induction of apoptosis-like programmed cell death in Trypanosoma brucei bloodstream form assessed as loss of mitochondrial-membrane potential at 3 mM after 24 hrs by TMRE staining. It is filed as functional. In outline: as §4
In assay [18] the test system is Trypanosoma brucei. The assay is described as follows: Induction of apoptosis-like programmed cell death in Trypanosoma brucei bloodstream form assessed as loss of mitochondrial-membrane potential at 4 mM after 24 hrs by TMRE staining. It counts as functional. A digest of the protocol: as §4
For assay [19], the system named is Trypanosoma brucei. The assay is described as follows: Induction of apoptosis-like programmed cell death in Trypanosoma brucei bloodstream form assessed as phosphatidylserine exposure in outer leaflet of plasma membrane at 4 mM after 24 hrs by V-Fluos staining staining. It is filed as functional. A digest of the protocol: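 After 24 h DHA exposure of axenic bloodstream-form T. brucei MITat 1.2 (EATRO 427; 37°C, 5% CO₂), cells were washed in HEPES buffer (10 mM, pH 7.4, 140 mM NaCl, 5 mM CaCl₂). They were then stained with annexin V-Fluos for 15 min at 4°C and analysed by flow cytometry.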

The test system of assay [20] is Trypanosoma brucei. The assay can be described thus: Induction of apoptosis-like programmed cell death in Trypanosoma brucei bloodstream form assessed as increase in intracellular reactive oxygen species production at 2 mM after 24 hrs by FACS analysis. It counts as functional. A digest of the protocol:
(§5)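 Bloodstream-form T. brucei MITat 1.2 (VSG 221, strain EATRO 427) were grown axenically at 37°C, 5% CO₂ and exposed to DHA for 24 h. Control and treated cells were then loaded with 10 μM dichlorofluorescein diacetate for 1 h at 37°C. Intracellular fluorescence intensity was read by flow cytometry.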

For assay [21], the system named is Trypanosoma brucei. The assay can be described thus: Induction of apoptosis-like programmed cell death in Trypanosoma brucei bloodstream form assessed as increase in intracellular reactive oxygen species production at 3 mM after 24 hrs by FACS analysis. It is filed as functional. In outline: as §5
In assay [22] the test system is Trypanosoma brucei. The assay is described as follows: Induction of apoptosis-like programmed cell death in Trypanosoma brucei bloodstream form assessed as increase in intracellular reactive oxygen species production at 4 mM after 24 hrs by FACS analysis. It is filed as functional. In outline: as §5
Assay [23] has as its system Trypanosoma brucei. The assay is described as follows: Induction of apoptosis-like programmed cell death in Trypanosoma brucei bloodstream form assessed as increase in intracellular reactive oxygen species production at 5 uM after 24 hrs by FACS analysis. It counts as functional.
The test system of assay [24] is Trypanosoma brucei. The assay is described as follows: Induction of necrosis in Trypanosoma brucei bloodstream form assessed as death of total cell population at > 4 mM up to 24 hrs using propidium iodide staining by FACS analysis.

Each structure is given as a SMILES string. The source made the active and inactive calls. No cut-off for these calls is given here.

On to `O=C(CO)CO` [DIHYDROXYACETONE], for which the result in the assay with Trypanosoma brucei [1], with Trypanosoma brucei [3], in the assay on Trypanosoma brucei [6], with Trypanosoma brucei [7], in the assay on Trypanosoma brucei [8] and with Trypanosoma brucei [9] was Active. The outcome with Trypanosoma brucei [14] and in the assay on Trypanosoma brucei [24] was Active. Further, in the assay with Trypanosoma brucei [2], the result was inactive. For the same molecule, the Activity entry was “Dose-dependent effect” in the assay on Trypanosoma brucei [4]; “Dose-dependent effect” in the assay on Trypanosoma brucei [5]; 4% in the assay on Trypanosoma brucei [10]; 8.3% in the assay on Trypanosoma brucei [11]; 9.9% in the assay on Trypanosoma brucei [12]; 9% in the assay with Trypanosoma brucei [13]. Moreover, the Activity is listed as 4.9% with Trypanosoma brucei [15]; 7.3% in the assay with Trypanosoma brucei [16]; 12.3% with Trypanosoma brucei [17]; 26.8% with Trypanosoma brucei [18]; 20% with Trypanosoma brucei [19]; 10.6% with Trypanosoma brucei [20]. The Activity with Trypanosoma brucei [21] was 14.4%; with Trypanosoma brucei [22] it was 23.2%; in the assay with Trypanosoma brucei [23], 33.6%.
